Source: ChEMBL document CHEMBL3232876, “Novel R-(+)-limonene-based thiosemicarbazones and their antitumor activity against human tumor cell lines” (Eur J Med Chem, 2014)

Experiments:
[1] = tested on: U-251; experiment: Growth inhibition of human U251 cells after 48 hrs by sulforhodamine B assay; assay type: functional; settings: U-251, 48 h
Summary of the method: (§1)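 Tumour lines from NCI and Vero from the Rio de Janeiro Cell Bank, grown in RPMI 1640 with 5% fetal bovine serum, with penicillin:streptomycin added to experimental cultures. Each compound was tested at four 10-fold dilutions; sulforhodamine B staining at time zero and 48 h. Proliferation was calculated against T0 and drug-free controls, and GI50 came from sigmoidal regression of the concentration-response curves. Representative experiment in triplicate.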

[2] = Growth inhibition of human UACC62 cells after 48 hrs by sulforhodamine B assay; assay type: functional; settings: UACC-62, 48 h; summary of the method: as §1
[3] = tested on: MCF7; experiment: Growth inhibition of human MCF7 cells after 48 hrs by sulforhodamine B assay; assay type: functional; settings: MCF7, 48 h; summary of the method: as §1
[4] = Growth inhibition of human NCI-ADR-RES cells after 48 hrs by sulforhodamine B assay; assay type: functional; summary of the method: as §1
[5] = tested on: NCI-H460; experiment: Growth inhibition of human NCI-H460 cells after 48 hrs by sulforhodamine B assay; assay type: functional; settings: NCI-H460, 48 h; summary of the method: as §1
[6] = tested on: 786-0; experiment: Growth inhibition of human 786-0 cells after 48 hrs by sulforhodamine B assay; assay type: functional; settings: 786-0, 48 h; summary of the method: as §1
[7] = tested on: PC-3; experiment: Growth inhibition of human PC3 cells after 48 hrs by sulforhodamine B assay; assay type: functional; settings: PC-3, 48 h; summary of the method: as §1
[8] = Growth inhibition of human OVCAR3 cells after 48 hrs by sulforhodamine B assay; assay type: functional; settings: OVCAR-3, 48 h; summary of the method: as §1
[9] = tested on: HT-29; experiment: Growth inhibition of human HT-29 cells after 48 hrs by sulforhodamine B assay; assay type: functional; settings: HT-29, 48 h; summary of the method: as §1
[10] = tested on: K562; experiment: Growth inhibition of human K562 cells after 48 hrs by sulforhodamine B assay; assay type: functional; settings: K562, 48 h; summary of the method: as §1
[11] = (§2) Growth inhibition of African green monkey Vero cells after 48 hrs by sulforhodamine B assay; assay type: cell-based; settings: chlorocebus sabaeus, Vero cells; summary of the method: as §1
[12] = tested on: Vero; experiment: as §2; assay type: cell-based; settings: chlorocebus sabaeus, vero, 48 h; summary of the method: as §1

COc1cc(/C=N/NC(=S)NC(C)(C)[C@H]2CC=C(C)CC2)ccc1O
GI50 [1]: 11.7 µM
TGI [1]: 32.6 µM
GI50 [2]: 14.7 µM
TGI [2]: 42.3 µM
GI50 [3]: 14.8 µM
TGI [3]: 63.9 µM
GI50 [4]: 23.9 µM
TGI [4]: > 100 µM
GI50 [5]: > 100 µM
TGI [5]: > 100 µM
GI50 [6]: 12.9 µM
TGI [6]: 35.4 µM
GI50 [7]: 0.3 µM
TGI [7]: 8.3 µM
GI50 [8]: 53.5 µM
TGI [8]: > 100 µM
GI50 [9]: < 0.04 µM
TGI [9]: < 0.7 µM
GI50 [10]: 1.9 µM
TGI [10]: 85.2 µM
GI50 at 48 h [11]: 19.7 µM
TGI [12]: 91.8 µM

CC1=CC[C@H](C(C)(C)NC(=S)N/N=C/c2cccc([N+](=O)[O-])c2)CC1
GI50 [1]: > 100 µM
TGI [1]: > 100 µM
GI50 [2]: > 100 µM
TGI [2]: > 100 µM
GI50 [3]: > 100 µM
TGI [3]: > 100 µM
GI50 [4]: > 100 µM
TGI [4]: > 100 µM
GI50 [5]: > 100 µM
TGI [5]: > 100 µM
GI50 [6]: > 100 µM
TGI [6]: > 100 µM
GI50 [7]: 9.5 µM
TGI [7]: 88 µM
GI50 [8]: > 100 µM
TGI [8]: > 100 µM
GI50 [9]: 0.6 µM
TGI [9]: 21.9 µM
GI50 [10]: 45.6 µM
TGI [10]: > 100 µM
GI50 at 48 h [11]: > 100 µM
TGI [12]: > 100 µM

CC1=CC[C@H](C(C)(C)NC(=S)N/N=C/c2cccs2)CC1
GI50 [1]: 13.5 µM
TGI [1]: 27.4 µM
GI50 [2]: 2.6 µM
TGI [2]: 19 µM
GI50 [3]: 4.8 µM
TGI [3]: 11.5 µM
GI50 [4]: 13.6 µM
TGI [4]: 41 µM
GI50 [5]: 10.8 µM
TGI [5]: 20.8 µM
GI50 [6]: 11.5 µM
TGI [6]: 26.7 µM
GI50 [7]: 17.8 µM
TGI [7]: 62.8 µM
GI50 [8]: 13.1 µM
TGI [8]: 35.1 µM
GI50 [9]: 17.8 µM
TGI [9]: 57.8 µM
GI50 [10]: 17.6 µM
TGI [10]: > 100 µM
GI50 at 48 h [11]: 10.1 µM
TGI [12]: 13.4 µM

CC1=CC[C@H](C(C)(C)NC(=S)N/N=C(\C)c2ccccc2)CC1
GI50 [1]: > 100 µM
TGI [1]: > 100 µM
GI50 [2]: > 100 µM
TGI [2]: > 100 µM
GI50 [3]: 20.7 µM
TGI [3]: > 100 µM
GI50 [4]: > 100 µM
TGI [4]: > 100 µM
GI50 [5]: > 100 µM
TGI [5]: > 100 µM
GI50 [6]: > 100 µM
TGI [6]: > 100 µM
GI50 [7]: > 100 µM
TGI [7]: > 100 µM
GI50 [8]: > 100 µM
TGI [8]: > 100 µM
GI50 [9]: 29.5 µM
TGI [9]: > 100 µM
GI50 [10]: > 100 µM
TGI [10]: > 100 µM
GI50 at 48 h [11]: > 100 µM
TGI [12]: > 100 µM

CC1=CC[C@H](C(C)(C)NC(=S)N/N=C/c2ccc(C)cc2)CC1
GI50 [1]: 89.2 µM
TGI [1]: > 100 µM
GI50 [2]: 75.9 µM
TGI [2]: > 100 µM
GI50 [3]: 15.2 µM
TGI [3]: 93.6 µM
GI50 [4]: 78.5 µM
TGI [4]: > 100 µM
GI50 [5]: 75.7 µM
TGI [5]: > 100 µM
GI50 [6]: 87.2 µM
TGI [6]: > 100 µM
GI50 [7]: < 0.04 µM
TGI [7]: 0.9 µM
GI50 [8]: 67.2 µM
TGI [8]: > 100 µM
GI50 [9]: 20.2 µM
TGI [9]: 94.5 µM
GI50 [10]: 1.6 µM
TGI [10]: 56.8 µM
GI50 at 48 h [11]: 81.4 µM
TGI [12]: > 100 µM

CC1=CC[C@H](C(C)(C)NC(=S)N/N=C/c2ccc(Cl)cc2)CC1
GI50 [1]: 69.5 µM
TGI [1]: > 100 µM
GI50 [2]: 11.2 µM
TGI [2]: > 100 µM
GI50 [3]: 18.3 µM
TGI [3]: > 100 µM
GI50 [4]: 65.2 µM
TGI [4]: 97.4 µM
GI50 [5]: 7.8 µM
TGI [5]: 21.1 µM
GI50 [6]: 74.9 µM
TGI [6]: > 100 µM
GI50 [7]: 0.05 µM
TGI [7]: 1.7 µM
GI50 [8]: 8.6 µM
TGI [8]: 26.4 µM
GI50 [9]: 13.6 µM
TGI [9]: 70.5 µM
GI50 [10]: 0.3 µM
TGI [10]: 16.9 µM
GI50 at 48 h [11]: 70 µM
TGI [12]: > 100 µM
